Laboratory results reported in ChEMBL document CHEMBL3608251, “Probing the 'bipolar' nature of the carbonic anhydrase active site: aromatic sulfonamides containing 1,3-oxazol-5-yl moiety as picomolar inhibitors of cytosolic CA I and CA II isoforms” (Eur J Med Chem, 2015).

Legend:
Carbonic anhydrase 2 = Carbonic anhydrase 2 (Homo sapiens, UniProt P00918); test: Inhibition of human recombinant carbonic anhydrase 2 preincubated for 15 mins by stopped flow CO2 hydration method
Carbonic anhydrase 12 = Carbonic anhydrase 12 (Homo sapiens, UniProt O43570); test: Inhibition of human recombinant carbonic anhydrase 12 preincubated for 15 mins by stopped flow CO2 hydration method
Carbonic anhydrase 12, sequence (O43570 whole entry, canonical isoform): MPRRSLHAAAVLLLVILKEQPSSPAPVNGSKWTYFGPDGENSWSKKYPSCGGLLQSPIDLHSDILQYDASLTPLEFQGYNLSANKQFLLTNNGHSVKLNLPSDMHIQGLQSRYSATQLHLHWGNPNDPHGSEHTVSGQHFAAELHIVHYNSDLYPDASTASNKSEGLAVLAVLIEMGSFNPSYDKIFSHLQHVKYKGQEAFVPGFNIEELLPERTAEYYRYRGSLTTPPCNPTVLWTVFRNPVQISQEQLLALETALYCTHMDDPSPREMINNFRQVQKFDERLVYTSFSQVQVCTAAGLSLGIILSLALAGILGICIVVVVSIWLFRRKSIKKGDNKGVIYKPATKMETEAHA
Procedure, shortened: (§1)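 Stopped-flow assay of CO2 hydration by in-house recombinant CA isoforms. Phenol red 0.2 mM read at 557 nm, in 20 mM Tris pH 8.3 with 20 mM Na2SO4 for constant ionic strength. CO2 1.7–17 mM; initial rates over 10–100 s, uncatalyzed rate subtracted. Inhibitor diluted in buffer down to 0.005 nM and preincubated with enzyme 15 min at room temperature. Ki by non-linear least squares with Cheng-Prusoff, mean of ≥3 determinations.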

Homo sapiens [1] = organism: Homo sapiens; test: Selectivity ratio of Ki for human recombinant carbonic anhydrase 2 to Ki for human recombinant carbonic anhydrase 1
Carbonic anhydrase 1 = Carbonic anhydrase 1 (Homo sapiens, UniProt P00915); test: Inhibition of human recombinant carbonic anhydrase 1 preincubated for 15 mins by stopped flow CO2 hydration method; procedure, shortened: as §1
Carbonic anhydrase 1, sequence (P00915 whole entry): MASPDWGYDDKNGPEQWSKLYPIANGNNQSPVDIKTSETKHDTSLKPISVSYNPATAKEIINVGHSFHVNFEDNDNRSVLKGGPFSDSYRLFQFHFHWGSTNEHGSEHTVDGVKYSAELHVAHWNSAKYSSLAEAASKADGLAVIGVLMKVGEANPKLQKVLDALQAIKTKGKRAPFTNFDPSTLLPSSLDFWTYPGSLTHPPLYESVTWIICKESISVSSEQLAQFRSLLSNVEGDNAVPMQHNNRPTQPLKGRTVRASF

Carbonic anhydrase 9 = Carbonic anhydrase 9 (Homo sapiens, UniProt Q16790); test: Inhibition of human recombinant carbonic anhydrase 9 preincubated for 15 mins by stopped flow CO2 hydration method; procedure, shortened: as §1
Homo sapiens [2] = organism: Homo sapiens; test: Selectivity ratio of Ki for human recombinant carbonic anhydrase 2 to Ki for human recombinant carbonic anhydrase 12
Homo sapiens [3] = organism: Homo sapiens; test: Selectivity ratio of Ki for human recombinant carbonic anhydrase 9 to Ki for human recombinant carbonic anhydrase 2
Homo sapiens [4] = organism: Homo sapiens; test: Selectivity ratio of Ki for human recombinant carbonic anhydrase 12 to Ki for human recombinant carbonic anhydrase 2
Homo sapiens [5] = organism: Homo sapiens; test: Selectivity ratio of Ki for human recombinant carbonic anhydrase 1 to Ki for human recombinant carbonic anhydrase 2

Compound	Ki (Carbonic anhydrase 2) [nM]	Ki (Carbonic anhydrase 12) [nM]	Ratio Ki (Homo sapiens [1])	Ki (Carbonic anhydrase 1) [nM]	Ki (Carbonic anhydrase 9) [nM]	Ratio Ki (Homo sapiens [2])	Ratio Ki (Homo sapiens [3])	Ratio Ki (Homo sapiens [4])	Ratio Ki (Homo sapiens [5])
Cc1ncc(-c2ccc(S(N)(=O)=O)s2)o1	6.3	9.4	1000	141	10.5				
Cc1ccc(-c2cnc(C(=O)N3CCOCC3)o2)cc1S(N)(=O)=O	0.28	557	> 100000	58.6	3.7	> 100000			
Cc1ncc(-c2ccc(C)c(S(N)(=O)=O)c2)o1	7.1	245	> 100000	45.4	274	> 100000			
Cc1ncc(-c2csc(S(N)(=O)=O)c2)o1	0.01	3.6	1000	0.05	26.3				
COc1ccc(-c2cnc(C3CCC3)o2)cc1S(N)(=O)=O	58.2	62.8	> 100000	6110		> 100000			
NS(=O)(=O)c1ccc(-c2cnc(C3CC3)o2)cc1	0.01	6.2		4.8	3.2		100	100	100
NS(=O)(=O)c1ccc(-c2cnc(C3CCC3)o2)s1	0.01	5.1	1000	36.8					
COc1ccc(-c2cnc(C)o2)cc1S(N)(=O)=O	4420	3540	> 100000	> 10000	276	> 100000			
Cc1ccc(-c2cnc(C3CCC3)o2)cc1S(N)(=O)=O	283	1390	> 100000	231	285	> 100000			
Cc1ccc(-c2cnc(C3CC3)o2)cc1S(N)(=O)=O	63.9	381	> 100000	289		> 100000			
NS(=O)(=O)c1ccc(-c2cnc(C3CCC3)o2)cc1	0.02	8.7		55.3			100	100	100
Cc1ccc(-c2cnc(C(=O)N3CCCC3)o2)cc1S(N)(=O)=O	0.01	2790	> 100000	8.5	42.5	> 100000			
Cc1ncc(-c2ccc(S(N)(=O)=O)cc2)o1		8.5		96.3	23.1				
COc1ccc(-c2cnc(C(=O)N3CCOCC3)o2)cc1S(N)(=O)=O	0.05	> 10000	> 100000	> 10000	4.5	> 100000			
NS(=O)(=O)c1ccc(-c2cnc(C3CC3)o2)s1	4.8	9.2	1000	130	122				
COc1ccc(-c2cnc(C3CC3)o2)cc1S(N)(=O)=O	8860	7960	> 100000	> 10000	438	> 100000			

Second part, the molecule after the results:

Ki (Carbonic anhydrase 2) [nM]	Ki (Carbonic anhydrase 12) [nM]	Ratio Ki (Homo sapiens [1])	Ki (Carbonic anhydrase 1) [nM]	Ki (Carbonic anhydrase 9) [nM]	Ratio Ki (Homo sapiens [2])	Ratio Ki (Homo sapiens [3])	Ratio Ki (Homo sapiens [4])	Ratio Ki (Homo sapiens [5])	Compound
0.01	6.6	1000	9	25.9					NS(=O)(=O)c1cc(-c2cnc(C3CCC3)o2)cs1
0.009	42.3		0.01	1.7					NS(=O)(=O)c1ccc(-c2cnc(C(=O)N3CCCC3)o2)cc1
0.008	6.9		0.01	1.6					NS(=O)(=O)c1ccc(-c2cnc(C(=O)N3CCOCC3)o2)cc1
0.02	64.4	1000	79.9	15.2					NS(=O)(=O)c1cc(-c2cnc(C(=O)N3CCCC3)o2)cs1
	30.3		22.5	36.4					NS(=O)(=O)c1ccc(-c2cnc(C(=O)N3CCOCC3)o2)s1
0.03	9.2	1000	0.09						NS(=O)(=O)c1cc(-c2cnc(C(=O)N3CCOCC3)o2)cs1
0.01	6.7	1000	41.9	18.7					NS(=O)(=O)c1ccc(-c2cnc(C(=O)N3CCCC3)o2)s1
0.01	8570	> 100000	> 10000	4.1	> 100000				COc1ccc(-c2cnc(C(=O)N3CCCC3)o2)cc1S(N)(=O)=O
2.5	8.7	1000	22						NS(=O)(=O)c1cc(-c2cnc(C3CC3)o2)cs1
